Laboratory results published in ChEMBL document CHEMBL5724801, “EUbOPEN Chemogenomics Library - Multiplex” (2024).
Where “and” joins values, the source holds several entries; their conditions need not be identical. Equal values may be shown once.

System: U2OS
Test: Multiplex assay against U2OS
Type: toxicity, cell-based
Settings: human
How it was run: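 At seeding, live cells were stained with Hoechst33342, BioTracker Green Microtubule Cytoskeleton Dye, MitoTracker Red and Annexin V Alexa Fluor 680. After compound addition they were imaged on a CQ1 microscope at 37°C and 5% CO2, and CellPathfinder machine-learning gating sorted them into Hoechst high-intensity objects or normal cells, with normal cells further split into healthy, pyknosed or fragmented nuclei and pyknosed cells into mitotic or apoptotic. Tubulin, mitochondrial-mass and membrane-permeability phenotypes are given as per cents of cells with healthy nuclei.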

[1] = 12 h, 1 µM, compound concentration 1 uM
[2] = 12 h, 10 µM, compound concentration 10 uM
[3] = 24 h, 1 µM, compound concentration 1 uM
[4] = 24 h, 10 µM, compound concentration 10 uM
[5] = 48 h, 1 µM, compound concentration 1 uM
[6] = 48 h, 10 µM, compound concentration 10 uM

For `O=C(NCCN1CCC(n2c(=O)[nH]c3cc(Cl)ccc32)CC1)c1ccc(F)cc1` [HALOPEMIDE], the “Population Apoptotic (%)” value [1] was 95% and 50%, the “Population Fragmented Nuclei (%)” value [1] was 24% and 13% and the “Population Healthy Nuclei (%)” value [1] was 65% and 79%. For the same compound, the “Population Hoechst High Intensity Objects (%)” value [1] was 1% and 0%, the “Population Membrane Permeable-Phenotype (%)” value [1] was 6% and 7% and the “Population Mitochondria Different-Phenotype (%)” value [1] was 1% and 2%. For the same compound, the “Population Normal (%)” value [1] was 98% and 100%, the “Population Pyknosed Nuclei (%)” value [1] was 10% and 7% and the “Population Tubulin-Different-Phenotype (%)” value [1] was 2% and 3%. The “Total Cell Count” value [1] was 209 and 105, the “Population Apoptotic (%)” value [2] was 68% and 61% and the “Population Fragmented Nuclei (%)” value [2] was 19% and 12%. For the same compound, the “Population Healthy Nuclei (%)” value [2] was 65% and 78%, the “Population Hoechst High Intensity Objects (%)” value [2] was 4% and 1% and the “Population Membrane Permeable-Phenotype (%)” value [2] was 23% and 26%. For the same compound, the “Population Mitochondria Different-Phenotype (%)” value [2] was 11% and 32%, the “Population Mitotic Cells (%)” value [2] was 31% and 38% and the “Population Normal (%)” value [2] was 95% and 98%. For the same compound, the “Population Pyknosed Nuclei (%)” value [2] was 15% and 8%, the “Population Tubulin-Different-Phenotype (%)” value [2] was 15% and 27% and the “Total Cell Count” value [2] was 244 and 152. The “Population Apoptotic (%)” value [3] was 91% and 81%, the “Population Fragmented Nuclei (%)” value [3] was 22% and 15% and the “Population Healthy Nuclei (%)” value [3] was 68% and 72%. For the same compound, the “Population Hoechst High Intensity Objects (%)” value [3] was 1% and 0%, the “Population Membrane Permeable-Phenotype (%)” value [3] was 6% and 10% and the “Population Mitochondria Different-Phenotype (%)” value [3] was 1% and 3%. For the same compound, the “Population Mitotic Cells (%)” value [3] was 8% and 18%, the “Population Normal (%)” value [3] was 98% and 99% and the “Population Pyknosed Nuclei (%)” value [3] was 9% and 12%. The “Population Tubulin-Different-Phenotype (%)” value [3] was 1% and 8%, the “Total Cell Count” value [3] was 241 and 132 and the “Population Apoptotic (%)” value [4] was 75% and 63%. The “Population Fragmented Nuclei (%)” value [4] was 17% and 16%, the “Population Healthy Nuclei (%)” value [4] was 64% and 71% and the “Population Hoechst High Intensity Objects (%)” value [4] was 2% and 3%. For the same compound, the “Population Membrane Permeable-Phenotype (%)” value [4] was 15% and 26%, the “Population Mitochondria Different-Phenotype (%)” value [4] was 10% and 23% and the “Population Mitotic Cells (%)” value [4] was 25% and 36%. The “Population Normal (%)” value [4] was 97% and 96%, the “Population Pyknosed Nuclei (%)” value [4] was 18% and 12% and the “Population Tubulin-Different-Phenotype (%)” value [4] was 7% and 21%. The “Total Cell Count” value [4] was 271 and 159, the “Population Apoptotic (%)” value [5] was 68% and 95% and the “Population Fragmented Nuclei (%)” value [5] was 16% and 17%. The “Population Healthy Nuclei (%)” value [5] was 75% and 69%, the “Population Hoechst High Intensity Objects (%)” value [5] was 2% and 1% and the “Population Membrane Permeable-Phenotype (%)” value [5] was 4% and 9%. The “Population Mitochondria Different-Phenotype (%)” value [5] was 2% and 5%, the “Population Normal (%)” value [5] was 97% and 98% and the “Population Pyknosed Nuclei (%)” value [5] was 7% and 12%. The “Population Tubulin-Different-Phenotype (%)” value [5] was 2% and 6%, the “Total Cell Count” value [5] was 337 and 187 and the “Population Apoptotic (%)” value [6] was 81% and 77%. For the same compound, the “Population Fragmented Nuclei (%)” value [6] was 15% and 13%, the “Population Healthy Nuclei (%)” value [6] was 69% and 67% and the “Population Hoechst High Intensity Objects (%)” value [6] was 3% and 6%. For the same compound, the “Population Membrane Permeable-Phenotype (%)” value [6] was 10% and 16%, the “Population Mitochondria Different-Phenotype (%)” value [6] was 5% and 12% and the “Population Mitotic Cells (%)” value [6] was 18% and 22%. For the same compound, the “Population Normal (%)” value [6] was 96% and 93%, the “Population Pyknosed Nuclei (%)” value [6] was 14% and 18% and the “Population Tubulin-Different-Phenotype (%)” value [6] was 5% and 6%. For the same compound, the “Total Cell Count” value [6] was 382 and 197.
